Measurements as given in article PMC2788666 (Journal of medicinal chemistry, 2009).
“Also recorded” adds a separate entry of the source. Read-outs that look alike come from different tables or passages of the source.

Assays:
[1] = molecular target: T1, κ opioid receptor (Homo sapiens, UniProt P41145); experiment: Opioid binding to κ receptor, [3H]U69,593, CHO membranes; settings: for times less active than unsubstituted C10 bivalent ligand 10 at the κ receptor: binding affinity versus 10; for Selectivity μ/δ/κ: ratio of Ki values, κ = 1
Method in brief: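 Membranes from CHO cells stably expressing human κ opioid receptor were incubated 60 min at 25 °C in 50 mM Tris-HCl pH 7.5 with 1 nM (final) [3H]U69,593. […] Samples were filtered on glass-fibre filters presoaked ≥30 min in 0.1% polyethylenimine, washed three times with cold Tris buffer, and counted by scintillation. IC50 came from a log-probit least-squares fit, Ki from IC50/(1+S), and ratios from Ki values.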

[2] = molecular target: T2, μ opioid receptor (Homo sapiens, UniProt P35372); experiment: [35S]GTPγS binding mediated by the μ opioid receptor, agonist effects; format: biochemical; settings: for Functional Activity at μ opioid receptor: [35S]GTPγS binding; for Emax (% stimulation) ± S.E.M., Mu Agonist Effects: CHO cells expressing μ opioid receptor
[3] = molecular target: T1, κ opioid receptor; experiment: [35S]GTPγS binding mediated by the kappa opioid receptor, agonist effects; format: biochemical; settings: for Functional activity at κ opioid receptor: [35S]GTPγS binding
Method in brief: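 CHO cells expressing κ opioid receptor were incubated with test compound at 12 concentrations, and agonist-stimulated [35S]GTPγS binding was measured. EC50 and maximal stimulation (% stimulation) are reported with S.E.M.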

[4] = molecular target: T1, κ opioid receptor; experiment: [35S]GTPγS binding mediated by the kappa opioid receptor, antagonist effects; format: biochemical; settings: for IC50 (nM) ± S.E.M., Kappa Antagonist Effects: binding stimulated with 100 nM U50,488; for Imax (% inhibition) ± S.E.M., Kappa Antagonist Effects: binding stimulated with 100 nM U50,488, set at 100% control
Method in brief: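 Antagonist mode in CHO cells expressing κ opioid receptor: [35S]GTPγS binding was stimulated with 100 nM U50,488, taken as 100% control binding. Inhibition of this stimulated binding by test compound was measured, and IC50 and maximal inhibition (% inhibition) are reported with S.E.M.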

[5] = molecular target: T2, μ opioid receptor; experiment: [35S]GTPγS binding mediated by the μ opioid receptor, antagonist effects; format: biochemical; settings: binding stimulated with 200 nM DAMGO; for Imax (% inhibition) ± S.E.M., Mu Antagonist Effects: set at 100% control
[6] = molecular target: T1, κ opioid receptor; settings: ratio of Ki values, κ = 1; ref [2]; cited from earlier work
[7] = pH 7.4; ref [8]; cited from earlier work

T1 sequence (P41145 whole entry): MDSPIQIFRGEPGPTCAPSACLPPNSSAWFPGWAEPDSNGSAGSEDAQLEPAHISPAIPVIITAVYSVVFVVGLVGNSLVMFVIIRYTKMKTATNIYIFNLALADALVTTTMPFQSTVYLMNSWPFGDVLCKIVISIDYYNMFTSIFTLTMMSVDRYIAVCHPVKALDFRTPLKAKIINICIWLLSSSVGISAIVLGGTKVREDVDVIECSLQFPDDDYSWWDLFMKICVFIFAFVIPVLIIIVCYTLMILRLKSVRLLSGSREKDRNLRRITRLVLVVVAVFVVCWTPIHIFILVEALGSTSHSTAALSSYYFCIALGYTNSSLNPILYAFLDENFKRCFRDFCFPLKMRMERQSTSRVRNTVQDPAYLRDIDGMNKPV
T2 sequence (P35372 whole entry): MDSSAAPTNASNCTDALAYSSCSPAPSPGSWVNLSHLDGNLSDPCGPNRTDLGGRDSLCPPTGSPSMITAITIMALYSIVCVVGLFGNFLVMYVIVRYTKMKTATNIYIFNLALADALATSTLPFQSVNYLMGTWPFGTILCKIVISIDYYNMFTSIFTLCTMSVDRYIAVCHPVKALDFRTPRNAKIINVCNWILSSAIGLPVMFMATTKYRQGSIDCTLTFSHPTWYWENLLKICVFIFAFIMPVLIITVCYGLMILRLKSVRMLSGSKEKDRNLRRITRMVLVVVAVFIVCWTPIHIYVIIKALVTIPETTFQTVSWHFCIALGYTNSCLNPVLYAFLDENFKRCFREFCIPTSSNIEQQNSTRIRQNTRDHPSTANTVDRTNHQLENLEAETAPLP

Compound: CC(CCCCCCC(C)C(=O)Oc1ccc2c(c1)[C@@]13CCCC[C@H]1[C@@H](C2)N(CC1CCC1)CC3)C(=O)Oc1ccc2c(c1)[C@@]13CCCC[C@H]1[C@@H](C2)N(CC1CCC1)CC3 (stereo partly drawn) [4a, Bis((−)-N-cyclobutylmethylmorphinan-3-yl) 2,9-dimethyldecanedioate]
- times less active than unsubstituted C10 bivalent ligand 10 at the κ receptor [1]: approximately 10 times
- Functional Activity at μ opioid receptor [2]: Partial Agonist
- Functional activity at κ opioid receptor [3]: partial agonists; also recorded: κ agonists; also recorded: Agonist
- IC50 (nM) ± S.E.M., Kappa Antagonist Effects [4]: No inhibition
- Imax (% inhibition) ± S.E.M., Kappa Antagonist Effects [4]: No inhibition

Compound: CC(C)(CCCCCCC(C)(C)C(=O)Oc1ccc2c(c1)[C@@]13CCCC[C@H]1[C@@H](C2)N(CC1CCC1)CC3)C(=O)Oc1ccc2c(c1)[C@@]13CCCC[C@H]1[C@@H](C2)N(CC1CCC1)CC3 [4b, Bis((−)-N-cyclobutylmethylmorphinan-3-yl) 2,2,9,9-tetramethyldecanedioate]
- times less active than unsubstituted C10 bivalent ligand 10 at the κ receptor [1]: approximately 10 times
- Selectivity μ/δ/κ [1]: 1/32/1
- Functional Activity at μ opioid receptor [2]: Partial Agonist
- Functional activity at κ opioid receptor [3]: partial agonists; also recorded: κ agonists; also recorded: Agonist
- IC50 (nM) ± S.E.M., Kappa Antagonist Effects [4]: No inhibition
- Imax (% inhibition) ± S.E.M., Kappa Antagonist Effects [4]: No inhibition

Compound: CC(CCCCCCC(C)C(=O)Oc1ccc2c(c1)[C@@]13CCCC[C@H]1[C@@H](C2)N(CC1CCC1)CC3)C(=O)O (stereo partly drawn) [7a, 2,9-Dimethyldecanedioic acid 10-((−)-N-cyclobutylmethylmorphinan-3-yl) ester]
- Selectivity μ/δ/κ [1]: 1/48/1
- Functional Activity at μ opioid receptor [2]: Partial Agonist
- Functional activity at κ opioid receptor [3]: κ agonists; also recorded: Agonist
- IC50 (nM) ± S.E.M., Kappa Antagonist Effects [4]: No inhibition
- Imax (% inhibition) ± S.E.M., Kappa Antagonist Effects [4]: No inhibition

Compound: CC(C)(CCCCCCC(C)(C)C(=O)Oc1ccc2c(c1)[C@@]13CCCC[C@H]1[C@@H](C2)N(CC1CCC1)CC3)C(=O)O [7b, 2,2,9,9-Tetramethyldecanedioic acid 10-((−)-N-cyclobutylmethylmorphinan-3-yl) ester]
- Selectivity μ/δ/κ [1]: 3/22/1

Compound: Oc1ccc2c(c1)[C@@]13CCCC[C@H]1[C@@H](C2)N(CC1CCC1)CC3 [Butorphan, butorphan]
- Emax (% stimulation) ± S.E.M., Mu Agonist Effects [2]: 50 ± 2.5 % stimulation
- Functional Activity at μ opioid receptor [2]: Partial Agonist
- Imax (% inhibition) ± S.E.M., Mu Antagonist Effects [5]: 50 ± 2.6 % inhibition
- Emax (% stimulation) ± S.E.M., Kappa Agonist Effects ([3]; CHO cells expressing κ opioid receptor): 80 ± 6.8 % stimulation
- Functional activity at κ opioid receptor [3]: Agonist

Compound: O=C(O)CCCCCCCCC(=O)Oc1ccc2c(c1)[C@@]13CCCC[C@H]1[C@@H](C2)N(CC1CCC1)CC3 [compound 9, reference compound]
- Functional Activity at μ opioid receptor [2]: full μ agonist
- IC50 (nM) ± S.E.M., Mu Antagonist Effects [5]: No inhibition
- Imax (% inhibition) ± S.E.M., Mu Antagonist Effects [5]: No inhibition
- Functional activity at κ opioid receptor [3]: κ agonists; also recorded: full agonist
- IC50 (nM) ± S.E.M., Kappa Antagonist Effects [4]: No inhibition
- Imax (% inhibition) ± S.E.M., Kappa Antagonist Effects [4]: No inhibition

Compound: O=C(CCCCCCCCC(=O)Oc1ccc2c(c1)[C@@]13CCCC[C@H]1[C@@H](C2)N(CC1CCC1)CC3)Oc1ccc2c(c1)[C@@]13CCCC[C@H]1[C@@H](C2)N(CC1CCC1)CC3 [compound 10, reference compound]
- Emax (% stimulation) ± S.E.M., Mu Agonist Effects [2]: 51 ± 6.5 % stimulation
- Functional Activity at μ opioid receptor [2]: Partial Agonist
- Functional activity at κ opioid receptor [3]: Agonist
- IC50 (nM) ± S.E.M., Kappa Antagonist Effects [4]: No inhibition
- Imax (% inhibition) ± S.E.M., Kappa Antagonist Effects [4]: No inhibition
- Selectivity μ/δ/κ [6]: 2/90/1

Compound: C=CCN1CC[C@]23c4c5ccc(OC(=O)CCCCCCCCC(=O)Oc6ccc7c(c6)[C@@]68CCCC[C@H]6C(C7)N(CC6CCC6)CC8)c4O[C@H]2CCC[C@H]3[C@H]1C5 [compound 11, reference compound]
- Functional Activity at μ opioid receptor [2]: Partial Agonist
- Functional activity at κ opioid receptor [3]: κ agonists; also recorded: Agonist
- IC50 (nM) ± S.E.M., Kappa Antagonist Effects [4]: No inhibition
- Imax (% inhibition) ± S.E.M., Kappa Antagonist Effects [4]: No inhibition

Compound: CC(CC(=O)Oc1ccccc1)C(=O)O (stereo not drawn) [mono phenyl ester of 2-methylsuccinic acid]
- times more stable than mono phenyl succinate [7]: 43 times
